# Experimental data collected from several papers.
# Protocols differ between the studies behind these lines.
# Target: Calcium/calmodulin-dependent protein kinase type 1D (CAMK1D, Homo sapiens, UniProt Q8IU85)
SMILES,read-out,mode,method,tested at,endpoint,result
Cn1cncc1[C@](O)(COc1ccc(C#N)cc1-c1ccc(OC(F)(F)F)cc1)c1ccc(C#N)cc1,cell-free assay,,competition with immobilised ligand,1 µM,remaining binding,100%
Nc1ncc(-c2nc(N3CCOCC3)nc(N3CCOCC3)n2)c(C(F)F)n1,binding,,competition with immobilised ligand,10 µM,remaining binding,100%
CC(C)(C)c1cc(C=C(C#N)C#N)cc(Br)c1O,enzyme activity,inhibitor,,0.5 µM,remaining activity,111%
Cn1cc(-c2cc(F)cc(N3CCn4c(cc5c4CCCC5)C3=O)c2CO)cc(Nc2ccc(N3CCN(C4COC4)CC3)cn2)c1=O,enzyme activity,inhibitor,,0.1 µM,inhibition,15%
COc1ncccc1-c1cnn2ccc(N3CCN(C(=O)OC(C)C)CC3)nc12,binding,,competition with immobilised ligand,1 µM,remaining binding,100%
N#CC1(c2ccccn2)CCN(Cc2cc(C(=O)O)c(=O)n3ccccc23)CC1,cell-free assay,,competition with immobilised ligand,1 µM,remaining binding,100%
O=c1[nH]c2ccccc2n1C1CCN(Cc2ccc(-c3[nH]c4cc5ncnc5cc4nc3-c3ccccc3)cc2)CC1,cell-free assay,,,0.5 µM,remaining signal,107%
Cc1nn(C)cc1-c1nc2c(N3CCN(Cc4ccc(Cl)cc4)CC3)c(Cl)cnc2[nH]1,binding,,competition with immobilised ligand,1 µM,remaining binding,100%
